# Compound activity (PubChem BioAssay)
# Mdm2-MdmX inh: inhibitors of human Mdm2/MdmX interaction | inhibition, % at 8 µM | O15151+Q00987 | SaOS-2 split-luciferase Mdm2/MdmX complementation, luminescence | 330,000 tested, 3% active;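 active means inhibition of at least 50% at 8 µM in the primary screen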
# Target sequence (O15151 whole entry, looked up): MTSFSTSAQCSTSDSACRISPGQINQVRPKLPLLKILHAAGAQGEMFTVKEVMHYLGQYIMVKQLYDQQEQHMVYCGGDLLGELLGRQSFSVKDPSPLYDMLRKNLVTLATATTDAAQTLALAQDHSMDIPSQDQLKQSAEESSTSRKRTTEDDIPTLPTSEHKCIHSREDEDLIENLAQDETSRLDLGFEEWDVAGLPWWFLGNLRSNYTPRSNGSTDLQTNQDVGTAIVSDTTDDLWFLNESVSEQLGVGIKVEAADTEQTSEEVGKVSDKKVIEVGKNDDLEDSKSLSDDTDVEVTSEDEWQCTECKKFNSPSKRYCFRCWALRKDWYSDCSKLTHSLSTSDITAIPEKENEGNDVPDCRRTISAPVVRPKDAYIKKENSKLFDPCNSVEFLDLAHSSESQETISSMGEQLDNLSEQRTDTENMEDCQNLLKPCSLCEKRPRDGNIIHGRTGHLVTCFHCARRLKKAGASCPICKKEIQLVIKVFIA
# Target sequence (Q00987 whole entry, looked up): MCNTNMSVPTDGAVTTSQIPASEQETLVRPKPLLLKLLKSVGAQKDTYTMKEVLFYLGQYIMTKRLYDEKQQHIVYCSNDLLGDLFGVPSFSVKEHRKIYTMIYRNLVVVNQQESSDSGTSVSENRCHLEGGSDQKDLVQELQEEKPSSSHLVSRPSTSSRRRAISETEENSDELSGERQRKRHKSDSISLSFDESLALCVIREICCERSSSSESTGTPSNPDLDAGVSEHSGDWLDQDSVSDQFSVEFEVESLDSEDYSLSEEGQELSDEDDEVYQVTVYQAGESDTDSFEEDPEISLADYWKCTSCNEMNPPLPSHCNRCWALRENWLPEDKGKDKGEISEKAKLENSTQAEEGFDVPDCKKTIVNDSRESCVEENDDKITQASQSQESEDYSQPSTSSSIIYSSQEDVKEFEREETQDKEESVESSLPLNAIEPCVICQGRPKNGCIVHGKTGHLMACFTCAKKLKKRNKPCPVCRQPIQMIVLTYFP
# SKKanGAS inh: SKKanGAS growth inhibition. S. pyogenes SKKanGAS, kanamycin growth, BacTiter-Glo, 6 h. inhibition, % at 7.5 µM. 300,000 tested, 1.3% active;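 active means mean replicate score, as percent of positive control median, at least 50; inconclusive means mean below 50 but one replicate at or above 50; inactive means mean and every replicate below 50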;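 further: strain carries kanamycin resistance gene driven by streptokinase promoter and grows in 40 µg/ml kanamycin; loss of luminescence reflects streptokinase promoter inhibition or plain growth inhibition; 0% = median of DMSO wells and 100% = positive control at its reference dose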
# CSC inhib: cancer stem cell inhibition; cancer stem cell-like cells viability, luminescence; inhibition, % at 7.5 µM; 300,000 tested, 1.1% active; AID 2717; in the data active means inhibition above about 75%; inconclusive means no clear call, values can overlap the other calls; tested in HMLE shEcad cells
# UPR CHOP act: activators of apoptotic arm of unfolded protein response (CHOP) | CHO-CHOP luciferase reporter, UPR activation, luminescence; percent of tunicamycin response over DMSO baseline | activation, % at 10 µM | 330,000 tested, 0.34% active | AID 449763;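 active means at 10 µM dose, activation of 40% or more, normalized to positive control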;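 further: 100% = tunicamycin at 10 µg/mL and 0% = DMSO alone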
#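 Evaluation: % reporter activation, DMSO baseline versus tunicamycin full activation; System: CHO-CHOP luciferase reporter cell line; Input: 500 cells/well; Incubation: 6 h compound treatment, 37 °C; Measured by: Steady-Glo luciferase luminescence; Dosing: one dose, 10 µM in 0.5% DMSO; Buffer or medium: F12 medium, 10% FBS; Benchmarks: positive tunicamycin 10 µg/mL, negative DMSO alone.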
# Beta apoptosis: beta cell apoptosis inhibition; protection from apoptosis, % (test concentration not listed); AID 435005; 300,000 tested, 0.8% active; INS-1E cytokine-induced death, ATP luminescence, 48 h; percent of positive-control rescue, neutral wells zero;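 active means Every replicate reaches about 75%, or at least half do and their mean reaches it too, limit read from the data; inconclusive means At least half of replicates reach the limit but their mean does not; inactive means Under half of replicates reach the limit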;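 further: 0% = cytokine-treated negative control wells and 100% = positive control rescue; higher means more ATP so stronger rescue from cytokine killing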
# UPR XBP1 act: adaptive UPR (XBP1) activation. 330,000 tested, 0.33% active. activation, % at 20 µM. CHO-XBP1 luciferase reporter, IRE1-XBP1 UPR activation, luminescence; percent of tunicamycin response, DMSO as zero;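 active means versus positive control, 20 µM dose yields 30% or more activation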;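 further: 100% = tunicamycin at 10 µg/mL and 0% = DMSO only wells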
#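 incubation = overnight seeding at 37 °C, 6 h compound treatment at 37 °C | assay system = CHO-XBP1 cells stably carrying IRE1-XBP1-driven luciferase reporter | input = 1000 cells per well | detection = luciferase luminescence | dosing = single point, 20 µM final compound, 1% DMSO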
# Mdm2-MdmX conf: human Mdm2/MdmX binding inhibition, confirmed. shares compounds with Mdm2-MdmX inh. luminescent assay. inhibition, % at 8 µM. 10,000 tested, 55% active. AID 489028; in the data active means inhibition above about 40%
# Full FLuc ctr: inhibits full-length luciferase, flagging false Mdm2/MdmX hits | shares compounds with Mdm2-MdmX inh | SaOS-2 full-length luciferase counterscreen, luminescence | inhibition, % at 8 µM | 6,200 tested, 77% active | AID 504607;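 active means mean inhibition at 8 µM reaching about 37%, which flags the compound as non-specific, limit read from the data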;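 further: p53-null SaOS-2 cells with luciferase driven by a doxycycline-inducible promoter; compound on cells about two nights before reading with doxycycline added after day one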
# An asterisk follows results filed as active; u = inconclusive; x = not tested or not shown. The list is not random: actives were taken first. Their share in the collection is about 4.8%.
SMILES,Mdm2-MdmX inh,SKKanGAS inh,CSC inhib,UPR CHOP act,Beta apoptosis,UPR XBP1 act,Mdm2-MdmX conf,Full FLuc ctr
Cc1ccc(S(=O)(=O)N2CCCCC2)cc1C(=O)N(C)CC(=O)Nc1ccc(Cl)c(C(F)(F)F)c1,54.8*,3.2,41.8,4.9,19.1,-6.0,68.1*,49.5*
CCc1ccc(-c2nc(CN3CCC(C(=O)N4CCN(c5ccccc5)CC4)CC3)c(C)o2)cc1,53.5*,-9.5,12.8,1.8,11.8,3.9,40.2*,85.7*
Cc1cc(NCc2ccccc2)n2ncc(-c3ccccc3)c2n1,-27.0,11.3,48.4,5.6,0.7,2.1,x,x
COC(=O)N1C(=O)[C@@](c2ccccc2)(C2CCCC2)N1C(=O)OC,74.5*,-0.8,22.1,2.9,0.5,-3.9,35.1,x
COc1cccc(NC(=O)c2ccc(OC(F)(F)F)cc2)c1,-117.5,8.1,15.9,6.7,-4.8,5.8,x,x
COc1cc(C(=O)NCC(=O)N2CCN(S(=O)(=O)c3cc(C)ccc3C)CC2)cc(OC)c1OC,53.3*,-2.7,30.7,0.0,1.5,1.1,52.5*,42.2*
Cc1ccccc1Nc1nc(N)nc(CSc2nnnn2-c2ccccc2)n1,11.3,-9.2,-5.7,-0.8,x,-2.9,x,x
O=C(CN1C(=O)c2ccccc2S1(=O)=O)NCc1cccs1,15.2,0.8,x,-0.6,x,-4.4,x,x
Cc1cc(C)c2c(n1)nn1c(N3CCN(c4ccccc4C)CC3)cc(C)nc21,64.1*,x,-8.8,12.6,-5.8,-1.0,14.3,x
Cc1cc(-c2n[nH]c(=S)n2/N=C/c2ccc(Br)s2)n[nH]1,0.3,8.9,7.6,-0.2,-6.7,-2.6,x,x
Cc1ccc(N(C(=O)c2csnn2)C(C(=O)NC2CCCCC2)c2cccnc2)cc1 (stereo not drawn),20.9,-2.8,-8.8,-0.1,2.7,-1.7,x,x
CC(=O)C12CCCCC1CC1[C@@H]3CC(C)C4=CC(=O)CC[C@]4(C)C3CC[C@@]12C (stereo partly drawn),56.3*,5.4,x,1.4,x,1.5,5.9,x
COc1ccc(N(Cc2cc(=O)[nH]c3ccccc23)C(=O)CCl)cc1,100.3*,-2.3,56.9,-1.2,-27.2,-11.1,79.3*,62.6*
CC(OC(=O)c1ccc(S(=O)(=O)N2CCCCC2)cc1)C(=O)Nc1ccc(C(N)=O)cc1 (stereo not drawn),53.8*,x,x,-0.1,x,9.7,-16.1,x
O=C(CN1CCN(S(=O)(=O)c2ccc(Cl)cc2)CC1)NCC1(N2CCOCC2)CCCCC1,12.1,x,-6.2,1.8,-5.7,-3.2,x,x
O=C(Nc1cccc2cccnc12)c1ccc(Cl)cc1Cl,11.1,6.4,10.5,1.5,-5.8,-3.3,x,x
Cc1onc(-c2c(Cl)cccc2Cl)c1C(=O)N[C@@H]1C(=O)N2[C@@H]1SC(C)(C)[C@@H]2C(=O)O,11.5,3.7,2.6,1.2,4.9,-8.9,x,x
Cc1nnsc1C(=O)N1CCCC(Nc2ccc(F)c(F)c2)C1 (stereo not drawn),-17.6,-3.7,-5.4,2.8,x,-2.5,x,x
COc1ccc(NC(=O)CSc2nc3sc(C)c(C)c3c(=O)n2Cc2ccco2)cc1,87.3*,-3.1,x,3.9,-8.4,6.8,11.6,x
CCOc1ccc2nc(N3CCCCCC3)sc2c1,-277.1,-2.7,18.0,-0.1,6.7,0.5,x,x
O=[N+]([O-])c1cc2c(cc1/C=N/Nc1nc(Nc3ccccc3)nc(N3CCCCC3)n1)OCO2,63.6*,19.8,4.0,7.0,10.0,10.4,42.5*,37.3*
CCN(CC)c1ccc(NC(=O)c2ccc(=O)[nH]c2)cc1S(=O)(=O)Nc1ccccc1OC,50.1*,-1.5,46.1,0.0,16.0,0.8,56.0*,54.4*
COc1ccccc1-c1oc2ccccc2c1C#CC1(O)CCCCC1,1.7,x,65.3,5.2,-5.8,-0.9,x,x
C[C@H]1c2cccc(O)c2C(O)=C2C(=O)C3(O)C(O)=C(C(N)=O)C(=O)[C@@H](N(C)C)[C@@H]3[C@@H](O)[C@@H]21 (stereo partly drawn),-15.3,x,-8.0,0.9,-9.3,-5.4,x,x
COc1ccccc1-c1cc(C(F)(F)F)nc(S(=O)(=O)CCCC(=O)N2CCOCC2)n1,96.8*,-2.2,82.2*,-4.8,-9.3,-9.9,97.7*,1.4
SMILES,Mdm2-MdmX inh,SKKanGAS inh,CSC inhib,UPR CHOP act,Beta apoptosis,UPR XBP1 act,Mdm2-MdmX conf,Full FLuc ctr
COc1ccc(/C=C/C(=O)Nc2sc(Cc3ccccc3)c(C)c2C(N)=O)cc1,63.9*,-7.5,9.5,6.3,1.8,6.0,34.2,114.5*
CCN(Cc1ccccc1)S(=O)(=O)c1ccc(C(=O)N(CCCN(C)C)c2nc3cc4c(cc3s2)OCCO4)cc1,77.8*,4.0,-1.5,5.7,x,5.1,38.2,76.6*
CC1CCC2C(=O)N(c3cccc(C(=O)Nc4ccccc4Cl)c3)C(=O)C2C1 (stereo not drawn),-20.7,-10.9,-3.6,1.3,0.2,-6.2,x,x
O=C(CSc1nc(-c2ccccc2)c(-c2ccccc2)o1)NCCCO,16.1,-11.6,14.0,-1.0,x,-3.0,x,x
CCOc1ccc(C(=O)/C=C/c2cc(OC)c(OC)c(OC)c2)cc1,63.1*,-2.7,48.4,0.9,-27.7,-1.4,55.5*,48.9*
O=c1[nH]c(N/N=C/c2cc3c(cc2[N+](=O)[O-])OCO3)nc2ccccc12,64.0*,7.9,-18.6,6.3,-5.2,4.2,6.0,x
COc1ccc(OC)c(NC(=O)c2cc(-c3cc(Cl)ccc3O)n[nH]2)c1,87.8*,-3.0,61.6,4.3,34.8,13.4,75.0*,41.8*
Cc1ccc(-n2c(C)cc(C3N=C(N)Nc4nc5ccccc5n43)c2C)c(C)c1 (stereo not drawn),71.6*,41.6,12.7,-1.7,13.6,-0.3,28.5,x
Cc1noc(C)c1CSc1nc2sc(C)c(C)c2c(=O)n1-c1ccccc1,10.9,u,13.9,1.0,7.5,7.8,x,x
Cc1ccc(Nc2nc(-c3ccc(S(=O)(=O)N4CCOCC4)cc3)cs2)cc1Cl,62.7*,1.5,23.2,13.0,14.9,9.9,12.8,x
O=C(COc1coc(CN2CCN(c3ccccc3)CC2)cc1=O)NC1CCCCC1,-11.1,-10.6,-4.6,-0.5,x,-1.1,x,x
CN1CCCC(CC2c3ccccc3Sc3ccccc32)C1 (stereo not drawn),59.1*,x,9.1,1.2,x,-5.7,38.9,64.6*
CCS(=O)(=O)c1ncc(Cl)c(C(=O)Nc2ccc(C)cc2)n1,86.6*,-22.9,119.0*,11.9,-30.7,-10.3,78.0*,57.4*
C#CC[N+](C)(C)CCCCCCCCCC,70.7*,3.4,-0.5,3.1,16.1,1.2,67.6*,55.9*
